Data from article PMC5663466 (Journal of proteome research, 2017).

Assays:
[1] = tested on: tyrosine and serine/threonine kinases; details: cited from earlier work
[2] = tested on: protein and lipid kinases in HeLa cell lysate; test: Affinity pulldown-soluble competition in duplex SILAC-labeled HeLa cell lysate; type: binding, human; details: 50 μM soluble competitor against affinity matrix 7
How it was run: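 HeLa cells SILAC-labelled for ≥5 doublings in Lys/Arg-free DMEM with 10% dialysed FBS, 200 μg/ml proline and 0.2 mM light or heavy Lys/Arg, then lysed in modified RIPA buffer. Lysate (300 μg, 2 mg/ml) was pre-incubated 20 min at 4°C with DMSO or test compound (1% DMSO final), then pulled down 3 h at 4°C. SILAC channel beads were combined after washing, digested on-bead with LysC then trypsin, and run as single-shot nanoLC-MS/MS.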

Row | Compound | number of tyrosine and serine/threonine kinases inhibited [1] | number of protein and lipid kinases with specific interaction [2]
1 | Cc1nc(Nc2ncc(C(=O)Nc3c(C)cccc3Cl)s2)cc(N2CCN(CCO)CC2)n1 [dasatinib] | over 30 | 
2 | COc1cc2c(Oc3ccc(NC(=O)C4(C(=O)Nc5ccc(F)cc5)CC4)cc3F)ccnc2cc1OCCCN1CCOCC1 [foretinib] |  | 29
